In the library only some 2.7% were active in any assay of this set; here they are far more common.
V1R ag counter = V1a receptor agonism, counter-screen for OXTR agonists; P37288; CHO-V1R cells, Fluo-8 calcium fluorescence, agonist mode; 0% DMSO, 100% 3 nM vasopressin; AID 2797; actives 0.25% (n = 320,000); activation, % at 3 µM;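 active means activation above the mean activation of all tested compounds plus 3 SD, per screening run, cut at about 20% in these data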;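 further: signal is peak over basal fluorescence ratio across a 100 second FLIPR read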
Target sequence (P37288 whole entry, looked up): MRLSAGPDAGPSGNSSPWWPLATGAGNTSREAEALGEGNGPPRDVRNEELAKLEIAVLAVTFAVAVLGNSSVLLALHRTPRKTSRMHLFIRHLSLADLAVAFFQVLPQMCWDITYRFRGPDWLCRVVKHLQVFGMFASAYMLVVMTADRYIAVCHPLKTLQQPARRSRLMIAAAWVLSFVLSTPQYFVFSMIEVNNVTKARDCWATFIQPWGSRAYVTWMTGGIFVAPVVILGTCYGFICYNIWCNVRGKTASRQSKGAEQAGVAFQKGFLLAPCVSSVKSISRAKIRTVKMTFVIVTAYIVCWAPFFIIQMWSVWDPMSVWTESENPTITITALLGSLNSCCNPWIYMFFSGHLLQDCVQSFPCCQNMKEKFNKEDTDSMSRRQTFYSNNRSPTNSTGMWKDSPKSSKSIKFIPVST
OX1R antag-1 = OX1R (human) antagonism. O43613. OX1R-expressing cells, FRET antagonist read-out. inhibition, % at 6.6 µM. actives 1.8% (n = 330,000); in the data active means inhibition mostly above about 38%, no sharp cut-off; inactive means mostly below about 40%
OX1R antag-2 = blocks the human orexin 1 receptor; inhibition, % at 5 µM; CHO/OX1R cells, Fluo-8 calcium fluorescence, orexin A; O43613; actives 0.43% (n = 330,000);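 active means inhibition above its plate's threshold, mean inhibition of all tested compounds on the plate plus 3 SD, cut at about 37% in these data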
OXTR ag = agonists of human oxytocin receptor. activation, % at 3 µM. P30559. AID 2435. actives 0.32% (n = 320,000). CHO-OTR cells, Fluo-8 calcium fluorescence; normalized: DMSO 0%, oxytocin 100%;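 active means activation above the mean of all tested compounds plus 3 SD, cutoff set per screening run, cut at about 20% in these data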;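 further: peak over basal fluorescence ratio from a 100 s FLIPR kinetic read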
OXTR potentiator = human OXTR potentiation | P30559 | CHO-OTR cells, Fluo-8 calcium fluorescence, potentiator mode; 0% = oxytocin EC15, 100% = EC100 | activation, % at 3 µM | actives 0.061% (n = 320,000);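 active means activation above that plate's cutoff, the mean activation of tested compounds plus 3 SD, cut at about 6.6% in these data, passing the limit was not always enough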
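System: human OTR in CHO cells / Also added: sub-maximal oxytocin, roughly EC15 / Control set: EC15 oxytocin low, 75 nM oxytocin high / Schedule: 6 min compound pre-incubation at room temperature, 100 s kinetic read / Compound: single-point 3.0 µM / Replication: singlicate / Technique: Fluo-8 calcium dye fluorescence / Read-out basis: % activation of max/min ratio relative to oxytocin controls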
CHO parental Ca = counter-screen for OX1R antagonists: effect in parental CHO cells | parental CHO-K1, ATP-induced calcium, Fluo-8 fluorescence | inhibition, % at 5.6 µM | actives 0.63% (n = 330,000);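 active means inhibition above that plate's mean sample inhibition plus 3 SD, cut at about 26% in these data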
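Material: parental CHO cells / Compound: single nominal dose of 5.6 µM per compound / Signal: Fluo-8 fluorescence / Replicates: singlicate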
OX1R Ca confirm = confirmation of human orexin 1 receptor antagonists; shares compounds with OX1R antag-2; actives 38% (n = 1,100); CHO/OX1R cells, orexin A calcium Fluo-8 fluorescence; inhibition, % at 5 µM; AID 492963; in the data active means inhibition above about 29%
CHO Ca counter = counter-screen for OX1R antagonists: effect in parental CHO cells; shares compounds with OX1R antag-2; parental CHO-K1, ATP-induced calcium, Fluo-8 fluorescence; inhibition, % at 5.6 µM; actives 9.3% (n = 1,100);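 active means inhibition above a per-plate limit, the mean inhibition of that plate's test compounds plus 3 SD, cut at about 25% in these data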
Numbers stand for hits; n = inactive; x = no result given.

SMILES	V1R ag counter	OX1R antag-1	OX1R antag-2	OXTR ag	OXTR potentiator	CHO parental Ca	OX1R Ca confirm	CHO Ca counter
COCCN1C(=O)c2ccc(C(=O)NCc3ccco3)cc2C1=O	n	n	n	n	n	n	x	x
O=C(CN(c1cccc([N+](=O)[O-])c1)S(=O)(=O)c1ccccc1)N(Cc1ccccc1)Cc1ccccc1	n	n	n	n	n	n	n	n
CCOC(=O)CC(=O)CSc1ncnc2c1oc1ccccc12	n	n	n	n	n	n	n	n
C=CCn1c(SCC(=O)Nc2ccccc2C)nc(O)cc1=O	n	n	n	n	n	n	x	x
C[C@@H](C(=O)Nc1ccc2ccccc2c1)[C@H]1C[C@]1(C)[C@H](NC(=O)OCc1ccccc1)c1ccccc1	n	n	n	n	n	n	x	x
O=C(Cc1ccccc1)n1nc(-c2ccco2)nc1SCc1ccccc1	n	n	40	n	n	n	n	n
CCN(CC)S(=O)(=O)c1ccc(O)c(C(=O)OCC(=O)NC23CC4CC(CC(C4)C2)C3)c1	n	n	n	n	n	n	x	x
O=C(COc1ccccc1)Nc1ccncc1	n	n	n	n	n	n	x	x
Cc1ccc(C(C)C)cc1OCC(=O)N1CCN(C(=O)c2ccco2)CC1	n	n	n	n	n	n	x	x
CCN1C(=O)C(=O)N(CC(=O)NC(C)CCc2ccccc2)C1=O (stereo unspecified)	n	n	n	n	n	n	x	x
COc1ccc(NS(=O)(=O)c2cccc(NC(=O)COc3ccccc3[N+](=O)[O-])c2)cc1	n	n	51	n	n	n	n	n
CC(C)(C)C(=O)Nc1cccc(-c2nc3ccccc3[nH]2)c1	n	n	n	n	n	n	x	x
O=C([C@H](Cc1ccc(O)cc1)n1cc(CCO)nn1)N1CCNCC1	n	n	n	n	n	n	x	x
Cc1cc(NC(=O)CCC(=O)N(c2ccccc2C)C(C(=O)NC2CCCC2)c2ccccc2)no1 (stereo unspecified)	n	n	n	n	n	n	x	x
O=C(C1CCC1)N1CCN(Cc2ccccc2)CC1	n	n	n	n	n	n	x	x
CCOC(=O)c1c(/N=C/C2=C(O)CC(C)(C)CC2=O)sc(C)c1C	n	n	n	n	n	n	x	x
CC(=O)NC(C)C(=O)OCC(=O)Nc1ccc(Br)cc1 (stereo unspecified)	n	n	n	n	n	n	n	n
COc1cccc(C(C)NC(=O)Nc2ccccc2Cl)c1 (stereo unspecified)	n	n	n	n	n	n	x	x
CC(Oc1ccc(Br)cc1Cl)C(=O)Nc1ccncc1 (stereo unspecified)	n	n	n	n	n	n	33	n
Cc1cc(NC(=O)C(C)SCC(=O)N(C)Cc2c(F)cccc2Cl)no1 (stereo unspecified)	n	n	n	n	n	n	x	x
CCOC(=O)N1CCN(C(=O)COC(=O)c2cc(C)ccc2C)CC1	n	n	n	n	n	n	x	x
COc1ccc(CNC(=O)[C@@H]2CC=C[C@@H]3CCN(Cc4ccc(Cl)c(Cl)c4)C(=O)[C@@H]32)cc1	n	n	n	n	n	n	x	x
Cc1[nH]c(=O)[nH]c(=O)c1S(=O)(=O)N1CCCC(C(=O)NCCc2ccc(Cl)cc2)C1 (stereo unspecified)	n	n	n	n	n	n	n	n
CS(=O)(=O)c1ccc2nc(NC(=O)Nc3ccc(Cl)cc3)sc2c1	n	n	n	n	n	n	x	x
COc1ccc(S(=O)(=O)N/N=C(/C)c2ccncc2)c(OC)c1	n	n	n	n	n	n	x	x
SMILES	V1R ag counter	OX1R antag-1	OX1R antag-2	OXTR ag	OXTR potentiator	CHO parental Ca	OX1R Ca confirm	CHO Ca counter
CCOC(=O)/C=c1\s/c(=C\c2ccc3c(c2)OCCO3)c(=O)n1CC(=O)NCC1CCCO1 (stereo unspecified)	n	n	103	n	n	n	n	n
Cc1ccc(Nc2nc3ccccc3nc2Nc2c(C)n(C)n(-c3ccccc3)c2=O)cc1	n	n	57	n	n	n	n	n
CCOC(=O)c1ccccc1NC(=O)COC(=O)c1cc([N+](=O)[O-])ccc1N1CCOCC1	n	n	n	n	n	n	x	x
COc1cc(Cn2c(N)c(C#N)c3nc4ccccc4nc32)cc(OC)c1	n	n	n	n	n	n	32.8	n
CCN1C(=O)/C(=C/C=C2\N(CC)c3cc(S(=O)(=O)N(C)C)ccc3N2c2ccccc2)SC1=S	n	n	n	n	n	n	72	68
CCN(CC)c1ccc2c(c1)OC(N)=C(C#N)C2c1cccnc1 (stereo unspecified)	32.8	n	n	52.0	n	n	n	n
CN(C(=O)COC(=O)C12CC3CC(CC(Cl)(C3)C1)C2)c1ccccc1	n	n	n	n	n	n	x	x
C[C@H](CO)N1C[C@H](C)[C@@H](CN(C)Cc2ccc(Cl)c(Cl)c2)Oc2c(NC(=O)Cc3ccccc3)cccc2C1=O	n	n	56	n	n	n	n	n
CCN1C/C(=C/c2ccc(N3CCOCC3)cc2)C(=O)/C(=C/c2ccc(N3CCOCC3)cc2)C1	22	n	n	26	n	n	34	34
Cc1c(C(=O)Nc2ccc(S(=O)(=O)N(C)C3CCN(C)CC3)cc2)oc2c(Cl)cccc12	n	n	42.7	n	n	n	n	n
CC(C)OC(=O)CSc1nc2c(c(C3CC=CCC3)c1C#N)CCC2 (stereo unspecified)	n	n	53.7	n	n	n	n	n
Cc1ccc(NC(=O)COC(=O)c2cccc(C)c2[N+](=O)[O-])cc1S(=O)(=O)N1CCCCC1	n	n	44.0	n	n	n	n	n
O=C(CN1C(=O)COc2ccccc21)NC1CCCC1	n	n	n	n	n	n	x	x
CCOC(=O)/C(=C\C=C1/Sc2ccccc2N1CC)C(C)=O	40	n	n	60	n	n	34	35
CC12CCC(=O)N1C(C(=O)N1CCN(c3ccc([N+](=O)[O-])cc3)CC1)CS2 (stereo unspecified)	n	n	n	n	n	n	x	x
Cc1cc(C(=O)N/N=C\c2cc(C(C)(C)C)c(O)c(C(C)(C)C)c2)n[nH]1	n	n	n	n	n	n	x	x
O=C(NC12CC3CC(CC(C3)C1)C2)c1cc(F)c(F)c(F)c1F	n	n	n	n	n	n	x	x
Cc1[nH]n(-c2ccccc2)c(=O)c1/C=N/NC(=O)c1cccc(F)c1	n	n	n	n	n	n	x	x
CN(Cc1c(C(=O)N/N=C/c2cccc(Cl)c2)nnn1-c1nonc1N)c1ccccc1	n	n	n	n	n	n	n	n

Screens (PubChem)
